A selection: hits, their analogues and other compounds. The true share with any hit is near 2.4%.
TMEM16A inh – TMEM16A chloride channel inhibitors, primary screen, cell-based, HTS; Anoctamin-1 (Mus musculus), Q8BHY3; HEK293 TMEM16A/YFP iodide influx fluorescence, ionomycin; normalized B-score (activity score, 25-100; higher = stronger inhibition) at 10 µM; hit rate 1.2% among 310,000;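 active means ratio plate-corrected score three or more library SD toward inhibition, starting fluorescence score within five deviations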;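 further: score derived from kinetic fluorescence span divided by baseline fluorescence per well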
UBC13 inh – UBC13 polyubiquitin chain formation inhibitors, primary screen, biochemical, TR-FRET, uHTS | inhibition, % at 20 µM | hit rate 0.47% among 330,000 | AID 485273, 2010 | Ubiquitin-conjugating enzyme E2 N (Homo sapiens), P61088; in the data active means inhibition above about 45%, passing the limit was not always enough
DNA FID counter – compounds displacing fluorescent DNA intercalator, primary screen, artefact control for HCV NS3 helicase inhibitor project, biochemical, FID fluorescence | DNA fluorescent intercalator displacement | inhibition, % at 7.9 µM | hit rate 0.17% among 290,000; in the data active means inhibition above about 37%;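 further: 0% = vehicle and 100% = reference compound; higher means more ethidium bromide displaced from hairpin DNA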
TMEM16A act – TMEM16A chloride channel activators or potentiators, primary screen, cell-based, HTS. Anoctamin-1 (Mus musculus), Q8BHY3. HEK293 TMEM16A/YFP-H148Q/I152L, iodide quench fluorescence; hits give low values. B-score at 10 µM. hit rate 0.3% among 340,000;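 active means fluorescence-ratio B-score plate-corrected deviation score at least 3 library SD below zero, with starting fluorescence score within 5 deviations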;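 further: channel opened by trigger with iodide after compound preincubation; score built on the fluorescence ratio of max minus min over baseline; more negative score means more quench and so TMEM16A activation or potentiation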
Apaf-1 inh – inhibitors of human Apaf-1 apoptosome, primary screen, biochemical, DEVD-Rh110 fluorescence, uHTS; Apoptotic protease-activating factor 1 (Homo sapiens), O14727; reconstituted apoptosome caspase-3 activity; inhibition, % at 20 µM; hit rate 0.71% among 330,000; AID 489030, 2010; active means inhibition of at least 40% at 20 µM;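 further: plate controls were DMSO wells for no effect and DEVD-CHO caspase inhibitor wells for full effect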
Target sequence (O14727 whole entry, looked up): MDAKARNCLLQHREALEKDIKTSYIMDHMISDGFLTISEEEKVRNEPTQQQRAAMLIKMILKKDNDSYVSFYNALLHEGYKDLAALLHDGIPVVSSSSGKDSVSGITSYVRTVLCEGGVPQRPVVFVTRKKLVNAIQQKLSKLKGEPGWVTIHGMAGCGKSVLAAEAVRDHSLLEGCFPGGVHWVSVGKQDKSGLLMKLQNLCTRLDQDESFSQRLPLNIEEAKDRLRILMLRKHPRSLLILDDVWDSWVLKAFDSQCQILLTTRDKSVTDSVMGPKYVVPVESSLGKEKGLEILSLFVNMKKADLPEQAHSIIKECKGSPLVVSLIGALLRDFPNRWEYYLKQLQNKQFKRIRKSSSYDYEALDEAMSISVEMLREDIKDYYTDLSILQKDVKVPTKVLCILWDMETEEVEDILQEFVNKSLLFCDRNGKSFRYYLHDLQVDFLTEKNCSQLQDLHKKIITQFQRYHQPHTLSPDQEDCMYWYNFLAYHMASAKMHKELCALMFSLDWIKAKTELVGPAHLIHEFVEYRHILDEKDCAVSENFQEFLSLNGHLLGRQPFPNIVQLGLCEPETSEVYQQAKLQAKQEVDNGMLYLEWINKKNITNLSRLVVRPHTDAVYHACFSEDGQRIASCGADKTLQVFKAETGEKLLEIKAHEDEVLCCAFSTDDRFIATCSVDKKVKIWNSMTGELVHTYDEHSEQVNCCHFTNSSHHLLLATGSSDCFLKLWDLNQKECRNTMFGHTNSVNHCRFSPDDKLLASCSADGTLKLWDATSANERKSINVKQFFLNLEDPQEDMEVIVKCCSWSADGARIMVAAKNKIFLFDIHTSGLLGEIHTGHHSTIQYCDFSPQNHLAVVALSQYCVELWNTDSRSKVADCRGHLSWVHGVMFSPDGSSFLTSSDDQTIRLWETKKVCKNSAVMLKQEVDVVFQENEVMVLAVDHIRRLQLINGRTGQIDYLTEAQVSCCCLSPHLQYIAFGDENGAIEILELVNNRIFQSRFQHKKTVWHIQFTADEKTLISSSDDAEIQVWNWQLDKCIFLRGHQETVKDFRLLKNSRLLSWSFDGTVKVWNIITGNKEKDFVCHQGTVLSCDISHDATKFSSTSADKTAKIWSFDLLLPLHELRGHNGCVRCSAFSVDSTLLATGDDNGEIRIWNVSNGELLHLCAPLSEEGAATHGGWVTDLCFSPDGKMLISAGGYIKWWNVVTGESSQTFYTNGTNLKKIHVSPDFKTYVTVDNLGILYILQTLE
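System: reconstituted apoptosome with Apaf-1, cytochrome c, caspase-9, procaspase-3, dATP; Signal: Rh110 fluorescence intensity; Schedule: 30 min compound preincubation, 50 min activation, room temperature; Reagent: cytochrome c trigger plus (Z-DEVD)2-Rh110 caspase-3 substrate.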
Apaf-1 inh conf2 – Apaf-1 inhibitors, single-dose retest, confirmation, biochemical, fluorescence, DEVD-Rh110, 20 µM; shares compounds with Apaf-1 inh; reconstituted apoptosome, caspase-3 DEVD-Rh110 fluorescence; inhibition, % at 20 µM; hit rate 25% among 1,800; AID 504614, 2011;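 active means mean inhibition of at least 40% at 20 µM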;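 further: plate controls were DMSO wells for no effect and DEVD-CHO caspase inhibitor control wells for full effect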
Rh110 quench – Rh110 fluorescence interference by putative Apaf-1 inhibitors, confirmation, artefact control for Apaf-1 inhibitor project, biochemical, 20 µM; shares compounds with Apaf-1 inh; quenched caspase reaction; activation (fluorescence interference), % at 20 µM; 1,800 tested, under 10 active; AID 504615, 2011;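 active means signal rise of 40% or more at 20 µM, treated as a fluorescence artifact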
Fluor interf inh – fluorescence interference of Apaf-1 inhibitor hits, dose response, artefact control for Apaf-1 inhibitor project. shares compounds with Apaf-1 inh. fluorescence interference counterscreen, Apaf-1 assay format. IC50, µM. 460 tested, under 10 active. AID 588538, 2011; call rule not given here
* = called active by the depositor; ! = not confirmed by another sample.

`CCN1CCN(C2=C(NS(=O)(=O)c3ccc(NC(C)=O)cc3)C(=O)c3ccccc3C2=O)CC1` gave TMEM16A inh inactive, UBC13 inh -76.7, DNA FID counter 10.8, TMEM16A act inactive, Apaf-1 inh 73.7*, Apaf-1 inh conf2 31.8 and Rh110 quench 1.9.
Screening O=C(CCc1ccccc1)NNc1cc(N2CCCCC2)nc(N2CCCCC2)n1 returned TMEM16A inh inactive, UBC13 inh -19.7, DNA FID counter -4.3, TMEM16A act inactive, Apaf-1 inh 60.4*, Apaf-1 inh conf2 44.5*, Rh110 quench 4.3 and Fluor interf inh >100.
Cc1ccc(-c2nn3c(C)nnc3c3ccccc23)cc1S(=O)(=O)NCc1ccccc1 was read as TMEM16A inh inactive, UBC13 inh 6.9, DNA FID counter -15.0, TMEM16A act inactive, Apaf-1 inh 47.7*, Apaf-1 inh conf2 72.3*, Rh110 quench 7.2 and Fluor interf inh >100.
CN(C)CC/C=C1\c2ccccc2Sc2cc(F)c(Cl)cc21 was read as TMEM16A inh inactive, UBC13 inh 30.6, TMEM16A act inactive and Apaf-1 inh 9.1.
`CCOC(=O)C1=C(C)N=c2s/c(=C/c3ccc(OCC(=O)O)cc3)c(=O)n2C1c1ccc(SC)cc1` (stereo not drawn) gave TMEM16A inh inactive, UBC13 inh -48.4, DNA FID counter 12.6, TMEM16A act inactive and Apaf-1 inh -3.0.
`NC(=O)CC1Nc2cccc3cccc(c23)NC1=O` (stereo not drawn) gave TMEM16A inh inactive, UBC13 inh -38.9, DNA FID counter -12.6, TMEM16A act inactive, Apaf-1 inh 98.0*, Apaf-1 inh conf2 19.6 and Rh110 quench 2.4.
Screening CCOC(=O)C(=CNc1ccc2c(c1)c1ccccc1n2CC)C(=O)OCC returned TMEM16A inh inactive, UBC13 inh 0.9, DNA FID counter -4.5, TMEM16A act inactive and Apaf-1 inh 9.7.
Screening CCOc1ccccc1NC(=O)CSc1nnc(CNC(=O)c2cccs2)o1 returned TMEM16A inh inactive, UBC13 inh 1.0, DNA FID counter -20.4, TMEM16A act inactive and Apaf-1 inh -11.3.
For CCCCCCCC/C=C\CCCCCCCC(=O)O the results were TMEM16A inh inactive, UBC13 inh 7.9, TMEM16A act inactive and Apaf-1 inh 2.5.
O=C(COc1ccc(F)cc1)N1CCCc2ccccc21 was read as TMEM16A inh inactive, UBC13 inh 3.0, DNA FID counter -10.7, TMEM16A act inactive and Apaf-1 inh -6.3.
For O=C(Nc1ccc(N2CCOCC2)cc1)c1ccc2nc(-c3ccco3)c(-c3ccco3)nc2c1 the results were TMEM16A inh inactive, UBC13 inh -13.8, DNA FID counter -5.3, TMEM16A act inactive and Apaf-1 inh 15.2.
Screening O=C(C[C@H]1C[C@H](C(=O)N2CCOCC2)[C@@]2(CCC3CCCC3)c3[nH]c4cc(-c5ccco5)ccc4c3CCN2C1=O)NCCCn1ccnc1 returned Apaf-1 inh 62.3*, Apaf-1 inh conf2 32.4 and Rh110 quench 8.5.
Screening COC(=O)c1ccc(/C=C/c2c(-c3ccsc3)sc3ccccc23)cc1 returned TMEM16A inh inactive, UBC13 inh -17.6, DNA FID counter -10.0, TMEM16A act inactive and Apaf-1 inh 14.1.
Screening CCCCC1=CC2=C(c3ccco3)C(=O)C(C)(OC(=O)c3ccc(OC)cc3)C(=O)C2=CN1C1CCCC1 (stereo not drawn) returned TMEM16A inh inactive, UBC13 inh 16.7 and Apaf-1 inh 22.6.
For COC(=O)C1=C(C)N(Cc2ccccc2)C(=NCC(C)C)N[C@H]1c1ccccc1 the results were TMEM16A inh inactive, UBC13 inh 44.9, DNA FID counter 18.3 and Apaf-1 inh 27.4.
CC1CCc2sc(C(=O)N/N=C/c3ccc(O)cc3)cc2C1 (stereo not drawn) was read as TMEM16A inh inactive, UBC13 inh 9.7, DNA FID counter -16.8, TMEM16A act inactive and Apaf-1 inh 0.3.
Screening O=[N+]([O-])c1cc(CN2CCN(c3cccc(C(F)(F)F)c3)CC2)c2cccnc2c1O returned TMEM16A inh inactive, UBC13 inh -42.1, DNA FID counter -5.5, TMEM16A act inactive, Apaf-1 inh 41.6*, Apaf-1 inh conf2 24.0 and Rh110 quench 5.2.
Screening COc1cc(NC(=O)CSc2nnc3n2C(C)(C)Cc2ccccc2-3)cc(OC)c1 returned TMEM16A inh inactive, UBC13 inh -13.2, DNA FID counter -6.7, TMEM16A act inactive and Apaf-1 inh 18.7.
COc1cccc(Cn2c(N)c(C#N)c3nc4ccccc4nc32)c1OC was read as TMEM16A inh inactive, UBC13 inh -5.7, DNA FID counter -15.2, TMEM16A act inactive, Apaf-1 inh 92.2*, Apaf-1 inh conf2 11.4 and Rh110 quench 7.9.
COc1ccc(C(=O)c2c(C(F)(F)F)oc3c2C(=O)c2ccccc2C3=O)cc1 was read as TMEM16A inh inactive, UBC13 inh -46.3, DNA FID counter 6.3, TMEM16A act inactive, Apaf-1 inh 78.6*, Apaf-1 inh conf2 84.5*, Rh110 quench 13.9 and Fluor interf inh >100.
`CCN(CC(=O)Nc1c(F)cccc1F)C(=O)Cc1ccsc1` gave UBC13 inh 33.4, TMEM16A act inactive, Apaf-1 inh 52.3*, Apaf-1 inh conf2 41.5*, Rh110 quench 8.7 and Fluor interf inh >100.
COCC(C)N1C(=O)Cc2c1nc(N)c1c(N)nc(N3CCN(c4ccccc4F)CC3)c(C#N)c21 (stereo not drawn) was read as TMEM16A inh inactive, UBC13 inh -73.7, DNA FID counter -11.5, TMEM16A act inactive, Apaf-1 inh 96.8*, Apaf-1 inh conf2 25.3 and Rh110 quench 5.3.
CNC(=S)N1CCC(NC(=O)C23CC4CC(CC(C4)C2)C3)CC1 was read as TMEM16A inh inactive, UBC13 inh 2.8, DNA FID counter -5.5, TMEM16A act inactive and Apaf-1 inh 0.7.
`O=C(CC1Nc2cccc3cccc(c23)NC1=O)Nc1ccccc1` (stereo not drawn) gave TMEM16A inh inactive, UBC13 inh -30.4, DNA FID counter -14.4, TMEM16A act inactive, Apaf-1 inh 96.1*, Apaf-1 inh conf2 13.9 and Rh110 quench 0.6.
`CCCN(Cc1nnc(-c2ccccc2Cl)o1)C(=O)c1cc([N+](=O)[O-])cc([N+](=O)[O-])c1` gave TMEM16A inh inactive, UBC13 inh -2.8, DNA FID counter -22.1, TMEM16A act inactive and Apaf-1 inh 9.6.

From PubChem BioAssay
